Drawing on ChEMBL document CHEMBL4428062, “Human Toll-like Receptor (TLR) 8-Specific Agonistic Activity in Substituted Pyrimidine-2,4-diamines” (J Med Chem, 2016), this text covers Activity and EC50 for five compounds.

By EC50 is commonly meant the concentration needed to bring the measured effect to its halfway point.

The target of assay [1] is Toll-like receptor 3 (Homo sapiens) (UniProt O15455). As to the kind of experiment: Agonist activity at human TLR3 expressed in HEK293 cells assessed as induction of NF-kappaB activity by secreted alkaline phosphatase reporter gene assay. It counts as cell-based. In a few lines: (§1)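 HEK293 reporter lines stably co-transfected with the respective human TLR and an NF-κB/AP-1-driven secreted alkaline phosphatase gene, kept in selection medium. About 10^5 cells/ml were incubated with graded concentrations of stimuli. Supernatant sAP was read spectrophotometrically at 620 nm using a chromogenic substrate in detection medium. EC50 was taken as the arithmetic mean of quadruplicate samples.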
Chain of Toll-like receptor 3 (Homo sapiens) (O15455 whole entry): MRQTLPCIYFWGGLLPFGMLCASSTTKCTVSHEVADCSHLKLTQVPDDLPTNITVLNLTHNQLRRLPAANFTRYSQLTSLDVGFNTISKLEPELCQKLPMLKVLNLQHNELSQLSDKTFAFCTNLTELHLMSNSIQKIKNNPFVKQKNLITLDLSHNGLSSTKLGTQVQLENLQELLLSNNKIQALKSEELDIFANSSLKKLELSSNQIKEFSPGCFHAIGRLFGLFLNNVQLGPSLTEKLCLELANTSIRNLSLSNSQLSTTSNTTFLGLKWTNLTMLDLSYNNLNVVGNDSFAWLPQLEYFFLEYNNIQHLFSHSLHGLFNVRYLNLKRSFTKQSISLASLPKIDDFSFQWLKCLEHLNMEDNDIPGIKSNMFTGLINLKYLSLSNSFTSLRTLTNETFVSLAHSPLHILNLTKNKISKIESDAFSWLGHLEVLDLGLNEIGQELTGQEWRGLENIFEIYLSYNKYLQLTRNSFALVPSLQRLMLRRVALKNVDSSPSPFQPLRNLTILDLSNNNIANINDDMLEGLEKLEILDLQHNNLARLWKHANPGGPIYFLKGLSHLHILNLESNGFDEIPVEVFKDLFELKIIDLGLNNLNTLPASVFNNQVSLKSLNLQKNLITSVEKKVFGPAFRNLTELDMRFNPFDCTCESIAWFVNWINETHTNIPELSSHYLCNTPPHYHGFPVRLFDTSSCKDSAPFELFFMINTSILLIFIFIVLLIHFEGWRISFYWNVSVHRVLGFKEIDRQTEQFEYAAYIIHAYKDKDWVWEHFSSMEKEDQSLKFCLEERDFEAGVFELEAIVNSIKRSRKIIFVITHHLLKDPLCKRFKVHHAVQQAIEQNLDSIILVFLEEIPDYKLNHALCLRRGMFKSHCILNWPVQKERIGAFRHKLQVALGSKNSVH
Background: A reporter such as luciferase makes a cellular process visible.

For assay [2], the target named is T1, Toll-like receptor 8 (Homo sapiens) (UniProt Q9NR97).
T1 sequence (whole entry): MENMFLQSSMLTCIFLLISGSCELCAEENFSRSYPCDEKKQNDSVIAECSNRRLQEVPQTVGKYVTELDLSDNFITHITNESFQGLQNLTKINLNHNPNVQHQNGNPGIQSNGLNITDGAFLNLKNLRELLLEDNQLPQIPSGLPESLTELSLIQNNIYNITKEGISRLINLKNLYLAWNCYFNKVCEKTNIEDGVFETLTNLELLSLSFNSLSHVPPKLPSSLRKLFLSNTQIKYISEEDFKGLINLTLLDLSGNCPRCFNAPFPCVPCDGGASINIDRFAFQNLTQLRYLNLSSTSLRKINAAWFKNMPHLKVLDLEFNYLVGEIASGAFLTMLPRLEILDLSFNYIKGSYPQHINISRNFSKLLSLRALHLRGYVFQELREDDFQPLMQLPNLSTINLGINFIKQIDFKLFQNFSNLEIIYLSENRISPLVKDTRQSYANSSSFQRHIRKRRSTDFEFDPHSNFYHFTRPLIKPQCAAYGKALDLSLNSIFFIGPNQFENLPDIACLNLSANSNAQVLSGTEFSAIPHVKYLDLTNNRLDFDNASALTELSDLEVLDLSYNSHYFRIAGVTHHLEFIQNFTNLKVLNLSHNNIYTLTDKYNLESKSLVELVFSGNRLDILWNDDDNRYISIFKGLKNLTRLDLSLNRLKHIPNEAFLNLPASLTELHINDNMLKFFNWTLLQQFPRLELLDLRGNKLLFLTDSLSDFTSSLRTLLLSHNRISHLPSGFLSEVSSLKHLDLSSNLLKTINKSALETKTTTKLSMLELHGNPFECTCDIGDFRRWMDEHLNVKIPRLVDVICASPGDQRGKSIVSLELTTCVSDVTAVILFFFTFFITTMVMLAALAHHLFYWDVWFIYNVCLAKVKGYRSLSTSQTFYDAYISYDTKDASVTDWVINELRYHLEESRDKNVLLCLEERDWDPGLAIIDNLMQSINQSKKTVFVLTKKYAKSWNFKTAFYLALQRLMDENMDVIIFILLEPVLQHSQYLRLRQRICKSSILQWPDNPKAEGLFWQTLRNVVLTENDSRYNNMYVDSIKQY
The assay is described as follows: Agonist activity at TLR8 in human PBMC assessed as induction of IL-1beta levels after 16 hrs by immunoassay. In outline:
(§2)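 Freshly isolated human PBMC from venipuncture blood (informed consent), 10^5 cells/well, stimulated 16 h with graded concentrations of compound. Supernatants collected by centrifugation and cytokines quantified in duplicate with a multiplexed cytokine/chemokine magnetic bead array.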

Assay [3] has as its target T1, Toll-like receptor 8 (Homo sapiens). As to the kind of experiment: Agonist activity at TLR8 in human PBMC assessed as induction of IL-6 levels after 16 hrs by immunoassay. In a few lines:
as §2

For assay [4] the target is unchanged. As to the kind of experiment: Agonist activity at TLR8 in human PBMC assessed as increase in TNF-alpha production after 16 hrs by immunoassay. In a few lines: as §2
For assay [5] the target is unchanged. The assay is described as follows: Agonist activity at TLR8 in human PBMC assessed as Th1-biased stimulatory activity measured as IFNgamma release after 16 hrs by immunoassay. In outline: as §2
For assay [6], the target named is Toll-like receptor 5 (Homo sapiens) (UniProt O60602). The assay is described as follows: Agonist activity at human TLR5 expressed in HEK293 cells assessed as induction of NF-kappaB activity by secreted alkaline phosphatase reporter gene assay. It counts as cell-based. In outline:
as §1

Assay [7] deals with T2, Toll-like receptor 9 (Homo sapiens) (UniProt Q9NR96).
T2 sequence (whole entry): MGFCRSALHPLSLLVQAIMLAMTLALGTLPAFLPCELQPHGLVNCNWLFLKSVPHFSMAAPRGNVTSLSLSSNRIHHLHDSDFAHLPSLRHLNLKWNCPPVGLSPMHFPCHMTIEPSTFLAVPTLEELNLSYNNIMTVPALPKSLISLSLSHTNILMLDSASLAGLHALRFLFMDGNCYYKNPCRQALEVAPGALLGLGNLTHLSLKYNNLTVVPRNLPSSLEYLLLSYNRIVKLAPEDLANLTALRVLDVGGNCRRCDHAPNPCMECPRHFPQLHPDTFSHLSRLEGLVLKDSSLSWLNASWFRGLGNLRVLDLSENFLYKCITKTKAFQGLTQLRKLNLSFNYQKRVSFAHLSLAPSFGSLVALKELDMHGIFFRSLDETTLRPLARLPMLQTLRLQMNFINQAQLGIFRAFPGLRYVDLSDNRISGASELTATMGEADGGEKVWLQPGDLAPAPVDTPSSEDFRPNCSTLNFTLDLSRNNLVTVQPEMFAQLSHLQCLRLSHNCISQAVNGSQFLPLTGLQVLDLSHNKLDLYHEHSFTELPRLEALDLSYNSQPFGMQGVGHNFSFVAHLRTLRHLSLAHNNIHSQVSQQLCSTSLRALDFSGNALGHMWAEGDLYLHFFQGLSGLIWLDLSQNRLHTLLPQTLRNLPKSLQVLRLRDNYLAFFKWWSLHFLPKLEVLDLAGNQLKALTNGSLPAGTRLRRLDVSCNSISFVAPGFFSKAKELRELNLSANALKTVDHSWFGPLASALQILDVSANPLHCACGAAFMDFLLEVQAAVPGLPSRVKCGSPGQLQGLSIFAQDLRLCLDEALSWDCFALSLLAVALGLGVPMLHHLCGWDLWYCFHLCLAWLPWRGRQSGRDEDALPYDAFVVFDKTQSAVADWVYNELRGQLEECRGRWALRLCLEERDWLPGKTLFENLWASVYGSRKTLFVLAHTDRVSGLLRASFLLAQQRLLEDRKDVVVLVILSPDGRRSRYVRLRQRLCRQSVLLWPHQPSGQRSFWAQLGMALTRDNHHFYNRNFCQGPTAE
As to the kind of experiment: Agonist activity at human TLR9 expressed in HEK293 cells assessed as induction of NF-kappaB activity by secreted alkaline phosphatase reporter gene assay. The format is cell-based. In outline: as §1

The target in assay [8] is T3, Toll-like receptor 8 (Homo sapiens, UniProt Q9NR97).
T3 sequence (Q9NR97 whole entry): T1 sequence (whole entry)
The assay is described as follows: Agonist activity at human TLR8 expressed in HEK293 cells assessed as induction of NF-kappaB activity by secreted alkaline phosphatase reporter gene assay. The format is cell-based. In outline:
as §1

Assay [9] has as its target T1, Toll-like receptor 8 (Homo sapiens). As to the kind of experiment: Agonist activity at TLR8 in human monocytes assessed as upregulation of CD80 after 16 hrs by flow cytometry. The format is cell-based. In outline:
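Heparin-anticoagulated healthy-donor whole blood added to serial compound dilutions, 37 °C for 16 h, DMSO negative control. Stained with CD14-FITC, CD40-APC, CD80-PE-Cy7 and CD86-V450 (2.5 µg each, 4 °C, dark, 60 min). Erythrocytes lysed, leukocytes fixed, washed, then flow cytometry on 200,000 gated events. Monocytes gated as CD14+, CD80 read as MFI, means of duplicates.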
(In general: A flow cytometer gives signals particle by particle.)

Activity calls are given as the source filed them. The calls are words filed in the database; no cut-off is given here.

Chain of Toll-like receptor 5 (Homo sapiens) (O60602 whole entry): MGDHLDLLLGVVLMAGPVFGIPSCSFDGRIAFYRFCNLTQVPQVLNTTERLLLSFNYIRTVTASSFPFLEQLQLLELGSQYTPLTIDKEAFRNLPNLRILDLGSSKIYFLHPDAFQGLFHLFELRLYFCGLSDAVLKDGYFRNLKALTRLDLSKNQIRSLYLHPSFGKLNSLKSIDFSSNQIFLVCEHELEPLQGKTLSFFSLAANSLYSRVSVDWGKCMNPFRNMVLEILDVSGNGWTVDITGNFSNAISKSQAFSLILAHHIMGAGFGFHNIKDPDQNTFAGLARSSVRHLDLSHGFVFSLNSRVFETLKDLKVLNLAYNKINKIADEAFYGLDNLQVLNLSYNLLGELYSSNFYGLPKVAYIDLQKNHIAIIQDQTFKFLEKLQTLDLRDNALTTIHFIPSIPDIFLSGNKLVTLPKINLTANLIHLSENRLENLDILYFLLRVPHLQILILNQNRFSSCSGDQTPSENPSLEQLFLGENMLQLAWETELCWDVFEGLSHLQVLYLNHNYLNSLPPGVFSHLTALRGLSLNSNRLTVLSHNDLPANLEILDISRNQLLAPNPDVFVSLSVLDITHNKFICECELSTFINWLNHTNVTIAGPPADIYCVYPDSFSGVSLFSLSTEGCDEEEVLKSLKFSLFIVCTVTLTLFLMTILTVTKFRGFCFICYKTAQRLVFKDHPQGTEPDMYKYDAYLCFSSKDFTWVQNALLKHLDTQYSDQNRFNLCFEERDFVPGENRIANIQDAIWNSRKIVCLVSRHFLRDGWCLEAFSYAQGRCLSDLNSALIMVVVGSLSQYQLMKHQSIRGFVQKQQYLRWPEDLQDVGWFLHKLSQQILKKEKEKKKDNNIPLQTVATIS

For the compound `CCCCNc1nc(N)nc(-c2ccccc2)c1CCCCN`, the outcome in [1], in [2], in assay [3], in [4], in [5] and in [6] was inactive. Further, in assay [7], the outcome was inactive.

For `CCCCNc1nc(N)nc(C)c1CCCCN`, the outcome in assay [1], in assay [2], in assay [3], in assay [6] and in assay [7] was inactive. For the same compound, in assay [8], the EC50 came to 300 nM. The result in [5] was Active. For the same compound, in [9], the Activity was 1.5 µM.

Take `CCCCNc1nc(N)nc(C)c1I`: the result in [1], in assay [6] and in assay [7] was inactive. Further, the half-maximal effective concentration (EC50) in [8] was found to be 1640 nM. For the same compound, the outcome in [2], in assay [3], in [4] and in [5] was Active. The Activity in assay [9] was 5 µM.

Consider `CCCCNc1cc(-c2ccccc2)nc(N)n1`, for which the result in [1], in [2], in [3], in assay [4], in [5] and in [6] was inactive. Besides, in assay [7], the outcome was inactive. Moreover, in assay [8], the EC50 amounted to 6700 nM.

For `CCCCCn1c(N)nc2c(C)cccc21`, the outcome in [1], in assay [6] and in assay [7] was inactive. Moreover, in assay [8], the EC50 turned out to be 1800 nM. Further, the result in [2], in [3] and in [4] was Active. Moreover, the Activity in [9] stood at 14 µM.
